Source: PubChem (several laboratories)
In the library only some 2.3% were active in any assay of this set; here they are far more common.
PP5 primary – blocks human protein phosphatase 5 activity. P53041. purified PP5c, OMFP substrate fluorescence. inhibition, % at 6.7 µM. 0.18% of 320,000 active;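 active = inhibition above the campaign's mean inhibition across all tested compounds plus 3 SD, cut at about 9.5% in these data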;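 also: 0% = DMSO only and 100% = 100 µM cantharidin control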
UCH37 DUB inh – human UCH37 deubiquitinating enzyme inhibition. purified proteasome/UCH37, Ub-AMC cleavage fluorescence. inhibition, % (concentration not given with the values). 0.33% of 330,000 active. AID 588478;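 active = mean inhibition over replicate wells above about 20%, limit read from the data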;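 also: 0% = compound-free wells with enzyme and 100% = wells lacking proteasome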
Target sequence (Q9Y5K5 whole entry, looked up): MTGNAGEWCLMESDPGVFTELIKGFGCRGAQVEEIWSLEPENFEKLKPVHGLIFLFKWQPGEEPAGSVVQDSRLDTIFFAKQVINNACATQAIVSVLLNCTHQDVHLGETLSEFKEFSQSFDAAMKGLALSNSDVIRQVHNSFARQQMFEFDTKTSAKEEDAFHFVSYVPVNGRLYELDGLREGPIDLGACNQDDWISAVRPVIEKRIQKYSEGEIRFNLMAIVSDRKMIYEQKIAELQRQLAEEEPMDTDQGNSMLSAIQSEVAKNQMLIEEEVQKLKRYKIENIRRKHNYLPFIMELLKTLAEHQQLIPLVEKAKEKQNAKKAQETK
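Test system – human UCH37 enzyme supplied as purified proteasome complex · Incubation – 30 min preincubation with enzyme, 25 min cleavage at room temperature · Detection – AMC fluorescence from Ub-AMC cleavage, excitation 355 nm, emission 460 nm · Benchmarks – no-proteasome wells (full inhibition) and compound-free wells (no inhibition)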
PP1 inh – PP1-alpha (human) inhibition in PP5 counter-screen | 0.9% of 320,000 active | P62136 | purified PP1alpha, OMFP fluorescence | inhibition, % at 6.7 µM | AID 2235;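 active = inhibition above the mean inhibition of all tested compounds plus 3 SD, computed separately for each screening campaign, cut at about 15% in these data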
PREPL inhibitor – inhibitors of human prolyl oligopeptidase-like enzyme PREPL; AID 2751; inhibition, % at 5.96 µM; recombinant PREPL, fluorescence polarization activity-based probe; 0.68% of 320,000 active; Q4J6C6; in the data active = inhibition above about 43%;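 also: 0% = enzyme with DMSO and 100% = wells lacking enzyme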
UBC13 inh – blocks human UBC13 polyubiquitin chain formation | TR-FRET | inhibition, % at 20 µM | 0.47% of 330,000 active; in the data active = inhibition above about 45%, passing the limit was not always enough
Target sequence (P61088 whole entry, looked up): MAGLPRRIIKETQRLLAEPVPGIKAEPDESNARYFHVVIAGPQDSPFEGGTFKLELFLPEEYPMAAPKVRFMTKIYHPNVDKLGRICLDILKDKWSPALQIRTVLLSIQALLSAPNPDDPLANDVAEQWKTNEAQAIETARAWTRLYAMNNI
CTSL1 counter – blocks F. hepatica cathepsin L1 in PFM18AAP counter-screen; recombinant F. hepatica cathepsin L1, Z-Leu-Arg-MCA fluorescence; inhibition, % at 5.96 µM; 0.49% of 300,000 active; AID 1906;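 active = inhibition above the mean of all tested compounds plus 3 SD, set per screening campaign, cut at about 17% in these data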;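 also: 0% = plate median of test compound wells and 100% = 1 µM Z-Phe-Ala-diazomethylketone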
Numbers without * were called inactive; i = inactive; nt = no result shown.

SMILES | PP5 primary | UCH37 DUB inh | PP1 inh | PREPL inhibitor | UBC13 inh | CTSL1 counter
Cc1cc(C(=O)NN=Cc2ccncc2)c2ccccc2n1 | nt | 1 | nt | nt | nt | nt
O=C(O)c1ccc(NC2=C(n3nnc4ccccc43)C(=O)c3ccccc3C2=O)cc1 | -1 | nt | -3 | -5 | -76 | 34*
Cc1ccc(S(=O)(=O)N(CC(=O)NCC2CCCO2)Cc2ccc(F)cc2)cc1 (stereo not given) | 3 | 2 | 15* | -3 | -5 | -2
COc1cc(C2C(C(=O)c3ccco3)=C(O)C(=O)N2CCc2ccccc2)ccc1O (stereo not given) | 2 | 10 | 15* | 2 | 6 | 0
C=CCOc1c(C=NNC(N)=O)cccc1OC | nt | 1 | nt | nt | nt | nt
O=C(NN=Cc1ccccc1)c1[nH]ncc1Br | nt | 4 | nt | nt | nt | nt
COc1ccnc2c1c(=O)n(Cc1c(F)cccc1Cl)c(=O)n2C | 2 | -3 | -1 | 9 | 9 | 7
Cc1cccc2sc(NNC(=O)c3ccc(S(=O)(=O)N4CCCC(C)C4)cc3)nc12 (stereo not given) | 5 | 2 | 10 | 16 | nt | 4
COc1ccc2nc3cc(Cl)ccc3c(C#N)c2c1 | 1 | -13 | 2 | -1 | 40 | 19*
Cc1ccc(-c2nnc(SCC(=O)CC(=O)Nc3ccccc3)n2C)cc1 | 2 | -1 | 0 | 4 | 15 | 1
COc1ccc(CC(=O)NN=Cc2sccc2C)cc1 | nt | 3 | nt | nt | nt | nt
CCCc1c(C(=O)N/N=C/c2ccc(OC)c(OCc3ccccc3)c2)nnn1-c1nonc1N | 1 | nt | -2 | 17 | -18 | 1
COc1cc(/C=C2\S/C(=N/S(=O)(=O)c3ccc(C)cc3)NC2=O)c([N+](=O)[O-])cc1OC | 0 | 20* | 14 | 8 | -12 | 7
COC(=O)c1cccc(NS(=O)(=O)c2cccs2)c1C | 0 | 1 | 3 | -1 | nt | -3
Cc1cc(=O)[nH]c(NN=Cc2c(C)nn(-c3ccccc3Cl)c2Cl)n1 | nt | 3 | nt | nt | nt | nt
O=C1CC(c2ccco2)Cc2nc(N3CCc4ccccc4C3)ncc21 (stereo not given) | -7 | 3 | 17* | 2 | -12 | 11
O=c1c(-c2nnc(SCc3ccc(Cl)cc3Cl)o2)cccn1Cc1ccccc1 | -2 | i | 16* | -8 | 9 | -3
COc1cccc(-c2cc(C(=O)N3CCc4ccccc4C3)no2)c1 | 3 | 22* | -1 | -56 | 4 | 2
N#CC(c1ccccc1)N(CCCCl)C(=O)c1ccccc1 (stereo not given) | 0 | 21* | 0 | 2 | 3 | -5
Cc1nn(-c2ccccc2)c(N)c1N=Nc1ccc2ccccc2c1 | 4 | 8 | 0 | 31 | -20 | 10
CN(CC(=O)Nc1ccc(F)cc1)C(=O)COC(=O)CNC(=O)c1ccc(Cl)cc1Cl | -1 | 0 | -2 | -1 | -1 | 21*
O=C(COC(=O)c1ccc(=O)n(Cc2ccccc2)n1)Nc1ccc2c(c1)OCCO2 | 2 | 4 | 0 | 8 | -1 | 19*
Cc1cc(O)c(-c2cc(C(=O)NCc3ccc4c(c3)OCO4)[nH]n2)cc1C | 2 | 5 | 16* | 8 | 2 | -1
NNC(=O)c1cc2c(N3CCC(Cc4ccccc4)CC3)ncnc2s1 | 0 | -7 | 16* | 4 | -4 | -8
O=C(COc1ccccc1)NCC1(N2CCCCC2)CCCCC1 | -1 | 2 | -1 | 30 | -4 | 28*
SMILES | PP5 primary | UCH37 DUB inh | PP1 inh | PREPL inhibitor | UBC13 inh | CTSL1 counter
Cc1ccc(-c2ccc(/C=C3\C(=O)ON=C3c3ccccc3)o2)c([N+](=O)[O-])c1 | 4 | 18 | 17* | 14 | -23 | 3
Nc1cc(=O)[nH]c(SCC(=O)Nc2ccc([N+](=O)[O-])cc2)n1 | 1 | 8 | -3 | 13 | 4 | 2
C#CCOCCOCCOCCNc1nc(N2CCN(C(=O)CCCCCCCCCCNC(=O)[C@H]([C@@H](C)CC)n3cc(CCCCCN)nn3)CC2)nc(N2CCN(C(=O)CCCCCCCCCCNC(=O)[C@@H]([C@H](C)CC)n3cc(CCCCCN)nn3)CC2)n1 | 3 | nt | 64* | 59* | 123* | 4
CC(=NNC(=O)Cc1cc(=O)[nH][nH]1)c1cccc([N+](=O)[O-])c1 | nt | -2 | nt | nt | nt | nt
Nc1c(Cl)ncnc1NN=Cc1ccnc2ccccc12 | nt | 8 | nt | nt | nt | nt
Cc1ccccc1OCC(=O)NN=Cc1c(C)nn(-c2ccccc2)c1Cl | nt | 5 | nt | nt | nt | nt
O=C(COC(=O)c1ccc([N+](=O)[O-])s1)Nc1ncc(C(F)(F)F)cc1Cl | 1 | 16 | 3 | 10 | -9 | 34*
O=[N+]([O-])c1ccc(-c2ccc(C=NO)o2)cc1 | nt | 7 | nt | nt | nt | nt
COC(CN(C)C(C(=O)NC1CCCCC1)c1ccccc1)OC (stereo not given) | 0 | 0 | 1 | 9 | -10 | -1
